Bioassay records from PubChem.
SR-BI uptake up = SR-BI HDL lipid transfer activation; CHO ldlA[mSR-BI] cells, DiI-HDL uptake fluorescence, 3 h; 100 = double the neutral-control signal; activation, % at 12.5 µM; actives 0.096% (n = 320,000); AID 504775;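 active = mean replicate activation of at least 60% and every replicate at or above 60%; inconclusive = mean or all-replicate condition met, but not both; inactive = mean below 60% and not all replicates reaching 60%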;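 also: 0% = median plate neutral-control signal and 100% = twice that signal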
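Material – SR-BI-overexpressing, LDLR-lacking CHO cells · Medium – BSA-supplemented, HEPES-buffered Ham's F12, pH 7.4 · Doses – single concentration · Times – compound with DiI-HDL co-incubation, 3 h at 37 °C · Measured by – bottom-read fluorescence, 550/595 nm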
SR-BI DiI inh = inhibitors of mouse SR-BI mediated HDL lipid uptake; Q61009; ldlA[mSR-BI] CHO cells, DiI-HDL uptake fluorescence, 3 h; inhibition, % at 12.5 µM; actives 0.96% (n = 320,000);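 active = mean replicate inhibition of at least 70% and a set share of replicates each scoring 70 or more; inconclusive = meets just one of the two criteria; inactive = fails both criteria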;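 also: 0% = median of neutral control wells and 100% = median of positive control wells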
NSD2 HMT inh = NSD2 (human) methyltransferase inhibition. O96028. NSD2 peptide methylation, AlphaScreen, 120 min. actives 0.54% (n = 310,000). inhibition, % at 12.5 µM
DYRK1A inh = Dyrk1A (rat) kinase inhibition; AID 504441; ADP-Glo luminescence, NFATc1 peptide; inhibition, % at 12.5 µM; actives 0.43% (n = 310,000); Q63470;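 also: plate controls were vehicle with enzyme for no effect and no enzyme for full effect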
dFosB activator = activators of mouse delta FosB homodimer; AID 493131; activation, % at 25 µM; P13346; purified delta FosB, TAMRA-CDK5 oligo fluorescence polarization; percent of positive-control signal above neutral wells; actives 0.99% (n = 340,000);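 active = mean activation above about 17%, with every replicate also reaching it, limit read from the data, passing the limit was not always enough; inconclusive = only one of the two conditions met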
Target sequence (P13346 whole entry, looked up): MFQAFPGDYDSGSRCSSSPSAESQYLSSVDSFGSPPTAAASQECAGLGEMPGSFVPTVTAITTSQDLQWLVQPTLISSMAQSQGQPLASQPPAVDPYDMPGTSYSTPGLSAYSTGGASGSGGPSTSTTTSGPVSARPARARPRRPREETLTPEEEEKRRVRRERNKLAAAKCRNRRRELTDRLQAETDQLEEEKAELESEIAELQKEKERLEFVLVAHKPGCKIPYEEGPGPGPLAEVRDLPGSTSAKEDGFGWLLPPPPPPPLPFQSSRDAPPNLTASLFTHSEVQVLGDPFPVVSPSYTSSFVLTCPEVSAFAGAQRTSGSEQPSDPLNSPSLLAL
CDK5 p35 inh = inhibitors of human CDK5/p35 kinase. Q00535+Q15078. Recombinant CDK5/p35, ADP-Glo luminescence, 60 min. inhibition, % at 10 µM. actives 0.01% (n = 330,000). AID 488839;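 active = highest replicate inhibition of at least 50% and at least 75% of replicates reaching 50%; inconclusive = only one of the two criteria met; inactive = both criteria failed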;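 also: plate controls were DMSO neutral control for no effect and GW8510 at 10 µM for full effect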
DiI quencher = counter-screen for SR-BI lipid transfer inhibitors: DiI fluorescence quenchers. AC50, µM (highest dose often 35 µM), inactives show top-dose activity change, negative = quenching. cell-free DiI-HDL fluorescence quenching, 30 min. actives 20% (n = 470). shares compounds with SR-BI DiI inh;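 active = quenching, a falling signal, with AC50 below a set limit tied to the top valid dose, actives reach about 32 µM in these data; inconclusive = no clear call, values can overlap the other calls; inactive = rising signal, and the rest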
The depositor's hits bear a star; ? = inconclusive; . = not tested or not shown. Most compounds without a hit are left out; they make up all but 2.5% or so of the library. Rule as the data show it, unless noted: active = inhibition above about 50%; inactive = the rest.

SMILES	SR-BI uptake up	SR-BI DiI inh	NSD2 HMT inh	DYRK1A inh	dFosB activator	CDK5 p35 inh	DiI quencher
Cc1c(C(=O)OCCOC(C)C)[nH]c2c1C(=O)CC(c1ccco1)C2 (centres undefined)	-89	89*	.	8	-6	0	-1%
CC(C)N(Cc1ccccc1)C(=O)COC(=O)c1c(F)cccc1F	-11	11	-1	.	-3	-1	.
COc1cc(/C=C/C(=O)Nc2cccc(S(=O)(=O)NC3=NCCCCC3)c2)ccc1OCC#N	-75	75*	-3	3	-12	-5	0%
O=C(CSc1ccc(Cl)cc1)NCc1ccco1	20	-20	0	3	-3	-4	.
OCC[C@H]1C[C@H](O)[C@@H](O)[C@]2(OCCc3ccccc32)O1	35	-35	.	5	1	0	.
CCN(C(=O)COC(=O)c1c(C)c(-c2ccccc2)nc2ccccc12)C1CCS(=O)(=O)C1 (centres undefined)	-75	75*	-2	-2	-15	-1	-1%
O=C(NCCCN1CCN(c2ccc(F)cc2)CC1)Nc1ccc(Cl)cc1	.	.	4	.	.	.	.
Cc1ccccc1-n1nnnc1SCC(=O)NCC1CCCO1 (centres undefined)	23	-23	-5	5	5	1	.
O=C(Nc1ccccc1-c1nnn(CC(=O)N2CCc3ccccc3C2)n1)C1CCC1	-55	55	-4	5	-3	-1	.
Cc1ccc(NC(=O)c2ccc(NCCc3ccccc3)c([N+](=O)[O-])c2)cc1F	-68	68	-4	-1	-4	2	.
COc1ccc(OC)c(NC(=O)CCC(=O)N(Cc2ccc(OC)c(OC)c2)c2nccs2)c1	-73	?	3	0	-5	-1	-10%
O=C(Nc1ccccc1)C1=C(O)CC(c2ccoc2)CC1=Nc1ccccc1 (centres undefined)	-72	?	.	0	1	4	-10%
COc1ccc(/C(C)=N/N2C(=O)c3ccccc3NC2c2ccc(O)c(OC)c2)cc1 (centres undefined)	-4	4	.	7	3	0	.
Cc1ccccc1N=Nc1ccc(O)c2ncccc12	-11	11	-1	-3	-5	-1	.
CCc1ccc(NC(=O)C2CCCN2c2nn3c(=O)cc(C)nc3s2)cc1 (centres undefined)	1	-1	.	2	-12	-1	.
O=C(Nc1nc(NC(=O)c2ccco2)n(-c2ccccc2)n1)c1ccccc1	-122	122*	2	0	-5	1	2µM*
O=C1NC[C@H](Cc2ccc(O)cc2)N(CCc2cccc(F)c2)C1=O	.	.	-6	.	.	.	.
Cc1sc(NC(=O)c2cccc([N+](=O)[O-])c2)c(C(N)=O)c1-c1ccc(C(C)(C)C)cc1	-77	77*	0	-1	-7	1	-5%
O=C(Nc1ccccc1)C1=C(O)CC(c2ccco2)CC1=Nc1ccccc1 (centres undefined)	-49	49	1	1	-6	1	.
COc1ccc(NS(=O)(=O)c2cc(NC(=O)CNC(=O)c3ccc(C)s3)ccc2Cl)cc1	3	-3	-2	5	2	0	.
O=C(Nc1cccc(S(=O)(=O)N2CCOCC2)c1)c1ccc2ccccc2n1	.	.	7	13	-26	-1	.
CC(C)CN(C(=O)COC(=O)CCSc1ccc(F)cc1)c1c(N)n(Cc2ccccc2)c(=O)[nH]c1=O	-31	31	-3	-4	-8	1	.
COc1cccc(Nc2ncnc3sccc23)c1	-10	10	-7	8	2	-7	.
O=C(Nc1nc(-c2ccccn2)cs1)c1ccc(-c2ccccc2F)o1	-4	4	-2	.	-12	0	-14%
COC(=O)C1=C(C)N(Cc2ccccc2)C(=S)NC1c1ccc(Cl)cc1 (centres undefined)	.	.	0	.	.	.	.
SMILES	SR-BI uptake up	SR-BI DiI inh	NSD2 HMT inh	DYRK1A inh	dFosB activator	CDK5 p35 inh	DiI quencher
Cc1cccn2c(=O)c3cc(C(=O)NCCc4ccccc4)c(=N)n(Cc4ccco4)c3nc12	16	-16	-7	-4	5	-1	.
COc1ccc([C@H]2/C=C\CN(S(=O)(=O)c3cccc4cccnc34)[C@@H](C)C(=O)N2Cc2ccc(F)cc2)cc1	-6	6	.	2	-15	0	-3%
CCCOc1ccc(-c2c(C(=O)N/N=C/c3ccc(C)cc3)nnn2-c2nonc2N)cc1	.	.	-1	.	.	.	.
COCc1cc(=O)oc2cc(NC(=O)c3ccc(C(C)(C)C)cc3)ccc12	-71	?	0	-1	6	1	3%
COc1cc(OC)c(NC(=S)Nc2cc(Cl)cc(Cl)c2)cc1Cl	-66	66	-2	7	6	-1	.
COCCNC(=O)c1cccc(OC2CCN(Cc3ccc(F)cc3OC)CC2)c1	14	-14	12	-1	-5	-3	.
Cc1ccc(C)c(N2CCN(C(=O)CCCn3ncn4c(cc5occc54)c3=O)CC2)c1	-6	6	8	7	-12	0	.
COc1ccc(CN2CCN(C(=O)c3ccc(S(=O)(=O)NCc4ccco4)cc3)CC2)cc1	-93	93*	2	11	-9	-3	-5%
CCN(CC)CCNC(=O)c1cc(-c2ccc(Br)s2)nc2ccccc12	-24	24	3	6	-30	1	.
CCCCCCOC(=O)c1ccc(N)cc1	9	-9	1	-4	-1	1	.
CCN(CC)C(=O)c1cccc(NC(=O)c2cc(C3CC3)nc3c2cnn3C(C)C)c1	-78	78*	-1	-6	-22	1	6%
COc1cc(OC)cc(C(C)c2ccc(C)cc2)c1 (centres undefined)	.	.	-2	.	.	.	.
O=C(NCc1ccco1)C1CCCN(S(=O)(=O)c2ccc([N+](=O)[O-])cc2)C1 (centres undefined)	.	.	-1	.	.	.	.
O=C(CSc1nnc(-c2cnccn2)n1-c1ccccc1)c1ccc(F)cc1	.	.	-1	.	.	.	.
CC(C)C(=O)Nc1nc(-c2ccc3c(c2)CCN3C(=O)C2CC2)cs1	-89	89*	2	-6	-11	1	-8%
CCCN(CCC)c1cc(=O)nc2ccccn12	.	.	11	.	.	.	.
O=C(NCN1C(=O)C2C3C=CC(C3)C2C1=O)OC1CCCCC1 (centres undefined)	-83	83*	0	2	1	2	-3%
Cn1c(=O)oc2cc(S(=O)(=O)N3CCN(c4cccc(C(F)(F)F)c4)CC3)ccc21	.	.	0	.	.	.	.
O=C(C1CCCN1S(=O)(=O)c1ccccc1[N+](=O)[O-])N1CCc2ccccc2C1 (centres undefined)	.	.	-1	.	.	.	.
